A selection: hits, their analogues and other compounds. The true share with any hit is near 4.5%.
p97 ATPase inh: blocks human p97 ATPase activity; inhibition, % at 8 µM; recombinant p97 ATPase, Kinase-Glo ATP luminescence, 3 h; actives 0.42% (n = 220,000); P55072; in the data active = inhibition above about 15%;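 note: 0% = DMSO vehicle and 100% = wells lacking enzyme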
Target sequence (P55072 whole entry, looked up): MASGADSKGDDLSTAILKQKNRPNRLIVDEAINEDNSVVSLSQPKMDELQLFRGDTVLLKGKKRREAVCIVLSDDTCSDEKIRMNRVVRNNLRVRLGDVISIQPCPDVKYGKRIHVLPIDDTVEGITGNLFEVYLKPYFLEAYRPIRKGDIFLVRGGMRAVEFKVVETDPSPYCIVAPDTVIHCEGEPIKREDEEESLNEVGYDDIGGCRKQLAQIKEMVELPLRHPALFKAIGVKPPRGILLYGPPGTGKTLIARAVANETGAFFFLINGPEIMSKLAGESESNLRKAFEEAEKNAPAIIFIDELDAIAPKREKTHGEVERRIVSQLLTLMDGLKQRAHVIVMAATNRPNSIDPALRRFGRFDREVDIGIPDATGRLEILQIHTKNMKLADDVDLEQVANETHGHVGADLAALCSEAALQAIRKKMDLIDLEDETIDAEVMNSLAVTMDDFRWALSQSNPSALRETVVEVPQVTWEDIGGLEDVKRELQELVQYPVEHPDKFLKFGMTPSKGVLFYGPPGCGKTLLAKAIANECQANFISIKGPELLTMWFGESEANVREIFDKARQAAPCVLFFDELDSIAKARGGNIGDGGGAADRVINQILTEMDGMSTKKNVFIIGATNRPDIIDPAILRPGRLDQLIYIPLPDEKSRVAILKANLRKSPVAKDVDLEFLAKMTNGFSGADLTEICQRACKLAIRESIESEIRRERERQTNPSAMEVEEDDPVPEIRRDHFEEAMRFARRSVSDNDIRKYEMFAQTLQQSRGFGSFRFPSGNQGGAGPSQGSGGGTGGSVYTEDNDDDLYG
UPR CHOP act: activators of apoptotic arm of unfolded protein response (CHOP) | CHO-CHOP luciferase reporter, UPR activation, luminescence; percent of tunicamycin response over DMSO baseline | activation, % at 10 µM | actives 0.34% (n = 330,000);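 active = at 10 µM dose, activation of 40% or more, normalized to positive control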;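 note: 100% = tunicamycin at 10 µg/mL and 0% = DMSO alone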
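System: CHO-CHOP luciferase reporter cell line | Buffer or medium: F12 medium containing 10% fetal bovine serum | Doses: One dose, 10 µM in 0.5% DMSO | Times: 6 h compound exposure at 37 °C after overnight seeding | Signal: Luciferase luminescence | Read-out: % activation vs tunicamycin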
CHOP inhibitor: inhibitors of CHOP induction in ER stress response | inhibition, % at 10 µM | CHO-K1 CHOP-promoter luciferase, tunicamycin-induced, 15-18 h | actives 3.8% (n = 220,000);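 active = compounds that reduced the stress-induced luciferase reporter signal by more than about 70% of percent inhibition, limit read from the data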;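 note: 0% = tunicamycin plus vehicle and 100% = wells without tunicamycin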
UPR XBP1 act: adaptive UPR (XBP1) activation. CHO-XBP1 luciferase reporter, IRE1-XBP1 UPR activation, luminescence; percent of tunicamycin response, DMSO as zero. activation, % at 20 µM. actives 0.33% (n = 330,000);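 active = versus positive control, 20 µM dose yields 30% or more activation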;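 note: 100% = tunicamycin at 10 µg/mL and 0% = DMSO only wells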
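assay system = CHO-XBP1 luciferase reporter cells | amount = 1000 cells/well | buffer or medium = F12 plus 10% FBS | compound dosing = single point, 20 µM final compound, 1% DMSO | incubation = 16-18 h cell attachment at 37 °C, then 6 h compound exposure | detection = Steady-Glo luminescence read | controls = tunicamycin 10 µg/mL and vehicle-only wells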
PfM18AAP inh: PfM18AAP enzyme inhibition. recombinant PfM18AAP, H-Glu-NHMec fluorogenic cleavage. inhibition, % at 7.35 µM. actives 1.2% (n = 290,000). AID 1822;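 active = inhibition above the campaign mean inhibition over all tested compounds plus 3 SD, cut at about 28% in these data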;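 note: 0% = plate median of test compound wells and 100% = 2 mM ZnCl2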
HCV NS3 hel inh: inhibitors of Hepatitis C virus NS3 helicase | AID 1800 | inhibition, % at 10.9 µM | actives 0.56% (n = 290,000) | NS3 helicase DNA unwinding, Cy5 molecular beacon fluorescence;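 active = inhibition above the mean of all tested compounds plus 3 SD, set per campaign, cut at about 35% in these data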;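 note: 0% = DMSO wells and 100% = thioflavine S control wells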
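Compound dosing – single dose, 10.9 µM nominal final, DMSO 0.8% final · System – NS3 helicase fragment of HCV · Buffer or medium – MOPS pH 6.5, MgCl2, DTT, Tween20, BSA · Signal – Cy5 beacon fluorescence read at start and 1 h · Also added – annealed dual-labelled DNA beacon duplex, ATP-started · Schedule – 1 h at 25 °C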
* marks the source's active call; other numbers are inactive results; x = no result given.

SMILES	p97 ATPase inh	UPR CHOP act	CHOP inhibitor	UPR XBP1 act	PfM18AAP inh	HCV NS3 hel inh
CCOC(=O)c1sc2nc(C)nc(NC3CCC(O)CC3)c2c1C (configuration not stated)	x	3	x	-3	-4	1
Cc1ccc(-c2cc(C(F)F)nc(NCc3cccnc3)n2)cc1	1	3	76*	-1	3	-16
COC(=O)c1ccccc1NC(=O)COC(=O)c1ccccc1N=Nc1ccc(N(C)C)cc1	1	1	2	6	-1	-11
CCOC(=O)c1nc(NCCc2ccccc2)sc1C	-2	1	4	4	0	0
Cc1c(C)c2c(OCC(=O)Nc3cccnc3)cc3c(c2oc1=O)CCC(C)(C)O3	x	0	x	-3	-10	-22
O=C(COc1ccc(Br)cc1Cl)NC1CCCCC1	0	3	71*	0	3	-2
O=C(CCc1ccccc1)NC(=S)Nc1cccc(C(=O)O)c1	x	-4	x	-10	0	5
C=CCn1c(-c2cc(-c3ccccc3)sc2N)n[nH]c1=S	6	-1	-3	1	28*	12
COc1ccc(NC(=O)CN(c2ccc(C(C)C)cc2)S(=O)(=O)c2c(C)noc2C)cc1OC	5	4	71*	-1	6	-6
CCNC(=O)C12CCC(C)(c3nc4cc(C)c(C)cc4nc31)C2(C)C (configuration not stated)	2	0	22	-5	3	-9
CCn1c(=O)c(C(=O)NCc2ccccc2)c(O)c2ccccc21	x	2	x	4	-11	-1
N#CCc1ccc(NS(=O)(=O)c2ccc(C3CCCCC3)cc2)cc1	-4	x	81*	x	3	-10
CC(C)c1ccc(NC(=O)c2cc(S(=O)(=O)NCC3COc4ccccc4O3)ccc2F)cc1 (configuration not stated)	-4	1	81*	-3	-7	-20
O=C(Nc1ccncc1)Nc1cccc(Cl)c1	x	4	x	-1	-16	-13
O=C(NNC(=O)c1cc(-c2ccco2)nc2ccccc12)c1ccccc1	9	2	9	-2	2	3
CC(C)OC(=O)c1sc2nc(-c3ccccc3)ccc2c1N	0	-1	83*	-1	7	3
Cc1cccc(C)c1NC(=O)CSCC(=O)O	2	-1	3	5	-4	-3
CCc1ccc(NC(=O)NCCCN2CCCC2=O)cc1	x	2	x	-1	-2	-1
Cc1ccc2[nH]c(C)c(CCNC(=O)c3cc4cc([N+](=O)[O-])ccc4oc3=O)c2c1	4	-3	89*	4	3	-6
O=C(NC(=S)NNC(=O)c1ccccc1O)c1ccccc1	x	3	x	-1	30*	15
O=C(Cc1ncc(C(F)(F)F)cc1Cl)NNc1cccc(F)n1	x	1	x	-3	24	3
CC(=O)Oc1c(Sc2ccccc2[N+](=O)[O-])c(C)nn1C(C)(C)C	4	-1	75*	-2	-6	9
Cc1ccc(NS(=O)(=O)c2ccc(C(=O)N3CCOCC3)cc2)cc1	x	0	x	-2	x	x
Cn1ccnc1Sc1nc2ccccc2nc1NS(=O)(=O)c1ccccc1	4	1	1	-1	29*	24
Cc1cc(C)c(C)c(OCC(=O)NCc2nc(-c3ccccc3)no2)c1	-4	2	86*	1	2	-7
N#C/C(=C\c1cn[nH]c1-c1ccccc1)C(=O)NC1CCCCCC1	0	-1	72*	3	-6	-9

Assay outcomes from PubChem.
